In ChEMBL document CHEMBL3745620, “Design and Synthesis of DiselenoBisBenzamides (DISeBAs) as Nucleocapsid Protein 7 (NCp7) Inhibitors with anti-HIV Activity” (J Med Chem, 2015):
Calls of active or inactive are those of the source. The calls are words filed in the database; no cut-off is given here.

Assays:
[1] = system: Human immunodeficiency virus 1; test: Antiviral activity against HIV1 3B infected in human CEM cells assessed as protection against virus-induced cytopathic effect by XTT assay; assay type: functional, organism-based; details: Human immunodeficiency virus 1, 3B, CCRF-CEM
[2] = Cytotoxicity against human CEM cells by XTT assay; assay type: cell-based, CCRF-CEM
[3] = Selectivity index, ratio of CC50 for human CEM cells to EC50 for HIV1 3B; assay type: toxicity, cell-based, CCRF-CEM
[4] = system: Human immunodeficiency virus 1; test: Antiviral activity against HIV1 3B infected in human MT4 cells assessed as protection against virus-induced cytopathic effect after 5 days by MTT assay; assay type: functional, organism-based; details: Human immunodeficiency virus 1, 3B, MT4, 120 h
How it was run: (§1)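 MT-4 cells in RPMI 1640 with 10% heat-inactivated FCS, resuspended at 6 x 10^5 cells/ml. Compounds added at start in serial 5-fold dilutions, triplicate wells, to mock- and virus-infected cells (100-300 CCID50 per well). After 5 days, viability by MTT reduction (OD540). […] Mean ± SD, at least two experiments.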

[5] = system: Human immunodeficiency virus 2; test: Antiviral activity against HIV2 ROD infected in human MT4 cells assessed as protection against virus-induced cytopathic effect after 5 days by MTT assay; assay type: functional, organism-based; details: Human immunodeficiency virus 2, ISOLATE ROD, MT4, 120 h; how it was run: as §1
[6] = Cytotoxicity against human MT4 cells assessed as cell viability after 5 days by MTT assay; assay type: cell-based
How it was run: (§2)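 Compounds added at start in serial 5-fold dilutions, triplicate wells, to mock- and virus-infected cells (100-300 CCID50 per well). After 5 days, viability by MTT reduction (OD540). Mean ± SD, at least two experiments.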

[7] = Selectivity index, ratio of CC50 for human MT4 cells to EC50 for HIV1 3B; assay type: toxicity, cell-based; details: read-out: Ratio CC50/EC50; how it was run: as §2
[8] = Selectivity index, ratio of CC50 for human MT4 cells to EC50 for HIV-2 ROD; assay type: toxicity, cell-based; details: read-out: Ratio CC50/EC50; how it was run: as §2
[9] = system: Human immunodeficiency virus 1; test: Antiviral activity against HIV1 3B infected in human MT4 cells assessed as inhibition of viral replication by measuring p24 Ag production at 2 ug/ml measured at 31 hrs post infection by ELISA; assay type: functional, organism-based
How it was run: (§3)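 MT-4 cells infected with HIV-1 IIIB at m.o.i. 0.5, 1 h adsorption, then seeded at 45,000 cells/well at 37°C. Compound added at times from 0 to 25 h post-infection. Read-out was p24 in supernatant by ELISA at 31 h post-infection.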

[10] = system: Human immunodeficiency virus 1; test: Antiviral activity against HIV1 3B infected in human MT4 cells assessed as inhibition of viral replication by measuring p24 Ag production at 50 ug/ml measured at 31 hrs post infection by ELISA; assay type: functional, organism-based; how it was run: as §3
HuT78 = test: Inhibition of NCp7 of HIV1 3B persistently infected in HUT78 cells assessed as accumulation of unprocessed Gag polyprotein after 43 hrs by Western blot analysis; assay type: cell-based; details: Human immunodeficiency virus 1
How it was run: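 Washed HuT-78(IIIB) cells (2x10^5 in 1 ml) treated with compound for 43 h at 37°C. Virions pelleted from clarified supernatant (36,670 g, 2 h, 4°C), lysed, run on SDS-PAGE and transferred to PVDF. Blot probed with mouse anti-p24 (1:5000), then HRP anti-mouse (1:2500), with chemiluminescent detection.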

[11] = system: Human immunodeficiency virus 1; test: Antiviral activity against HIV1 3B persistently infected in HUT78 cells assessed as reduction of p24 production after 43 hrs by ELISA; assay type: functional, organism-based; details: Human immunodeficiency virus 1, 3B, HuT78, 43 h
How it was run: (§4)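 Chronically HIV-1 IIIB-infected HuT-78 cells washed four times in PBS to remove free virions and seeded at 2 × 10^5 cells/well with 7 serial 5-fold compound dilutions for 43 h at 37°C. Supernatant p24 measured by ELISA. Cytotoxicity was run in parallel by MTT plus microscopy. SI = CC50/EC50. Mean ± SD, ≥2 experiments.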

[12] = Cytotoxicity against human HUT78 cells assessed as reduction in cell viability after 5 days by MTT assay; assay type: cell-based
[13] = Selectivity index, ratio of CC50 for human HUT78 cells to EC50 for HIV1 3B; assay type: toxicity, cell-based; details: read-out: Ratio CC50/EC50; how it was run: as §4
[14] = system: Human immunodeficiency virus 1; test: Virucidal activity against HIV1 3B infected in human MT4 cells assessed as reduction of virus infectivity at 125 ug/ml after 1 hr by MTT assay; assay type: functional, organism-based
How it was run: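 HIV-1 IIIB stock incubated with compound in 100 µl RPMI-1640/10% FCS for 1 h at 37°C, then diluted 4000-fold. Residual infectivity titrated on MT-4 cells, with CCID50 calculated by the Reed and Muench method.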

[15] = system: Human immunodeficiency virus 1; test: Antiviral activity against NNRTI-resistant HIV1 RES056 harboring reverse transcriptase K103N/181C double mutant infected in human MT4 cells; assay type: functional, organism-based; details: Human immunodeficiency virus 1, RES056, MT4
How it was run: (§5)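 MT-4 cells in RPMI 1640 with 10% heat-inactivated FCS were infected at the start of the experiment, with compound added across serial 5-fold dilutions in triplicate wells. Cells were seeded at 6 x 10^5 cells/ml. After 5 days, protection against virus-induced cytopathic effect was read by MTT reduction at OD540. […] Values are means ± SD of at least two experiments.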

[16] = system: Human immunodeficiency virus 1; test: Antiviral activity against ritonavir-resistant HIV1 3B/RIT infected in human MT4 cells; assay type: functional, organism-based; details: Human immunodeficiency virus 1, 3B/RIT; how it was run: as §5
[17] = system: Human immunodeficiency virus 1; test: Antiviral activity against NRTI/NNRTI-resistant HIV1 L6 harboring reverse transcriptase V75I/F77L/K103N/F116Y/Q151M/M184V mutant infected in human MT4 cells; assay type: functional, organism-based; details: Human immunodeficiency virus 1, L6, MT4; how it was run: as §5
[18] = system: Human immunodeficiency virus 1; test: Antiviral activity against ritonavir-resistant HIV1 B12 harboring […] L10I/I15V/I54V/L63P/V82A/I85V mutant infected in human MT4 cells; assay type: functional, organism-based; details: Human immunodeficiency virus 1, B12, MT4; how it was run: as §5
[19] = system: Human immunodeficiency virus 1; test: Antiviral activity against AZT-resistant HIV1 ADP/141 harboring reverse transcriptase D67N/K70R/T215F/K219Q mutant infected in human MT4 cells; assay type: functional, organism-based; details: Human immunodeficiency virus 1, ADP/141, MT4; how it was run: as §5
[20] = Antiviral activity against nevirapine-resistant SIV mac251 infected in human MT4 cells; assay type: functional, cell-based; details: Simian immunodeficiency virus; how it was run: as §5
[21] = Selectivity index, ratio of CC50 for human MT4 cells to EC50 for NNRTI-resistant HIV1 RES056 harboring reverse transcriptase K103N/181C double mutant; assay type: toxicity, cell-based; details: read-out: Ratio CC50/EC50
How it was run: (§6)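 Uninfected and infected MT-4 cells were run in parallel in triplicate over serial 5-fold compound dilutions for 5 days, and viability was read by MTT at OD540. […] SI = CC50/EC50, from means of at least two experiments.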

[22] = Selectivity index, ratio of CC50 for human MT4 cells to EC50 for NRTI/NNRTI-resistant HIV1 L6 harboring reverse transcriptase V75I/F77L/K103N/F116Y/Q151M/M184V mutant; assay type: toxicity, cell-based; details: read-out: Ratio CC50/EC50; how it was run: as §6
[23] = Selectivity index, ratio of CC50 for human MT4 cells to EC50 for ritonavir-resistant HIV1 3B/RIT; assay type: toxicity, cell-based; details: read-out: Ratio CC50/EC50; how it was run: as §6
[24] = Selectivity index, ratio of CC50 for human MT4 cells to EC50 for ritonavir-resistant HIV1 B12 harboring […] L10I/I15V/I54V/L63P/V82A/I85V mutant; assay type: toxicity, cell-based; details: read-out: Ratio CC50/EC50; how it was run: as §6
[25] = Selectivity index, ratio of CC50 for human MT4 cells to EC50 for AZT-resistant HIV1 ADP/141 harboring reverse transcriptase D67N/K70R/T215F/K219Q mutant; assay type: toxicity, cell-based; details: read-out: Ratio CC50/EC50; how it was run: as §6
[26] = Selectivity index, ratio of CC50 for human MT4 cells to EC50 for nevirapine-resitant SIV Mac251
[27] = system: Human immunodeficiency virus 1; test: Virucidal activity against HIV1 3B infected in MT4 cells assessed as reduction of virus infectivity at 125 ug/ml after 1 hr by MTT assay
[28] = system: Human immunodeficiency virus 1; test: Antiviral activity against HIV1 3B infected in human MT4 cells assessed as inhibition of viral replication by measuring p24 Ag production at 60 ug/ml measured at 31 hrs post infection by ELISA; assay type: functional, organism-based; how it was run: as §3
[29] = system: Human immunodeficiency virus 1; test: Antiviral activity against HIV1 3B infected in human MT4 cells assessed as inhibition of viral replication by measuring p24 Ag production at 90 ug/ml measured at 31 hrs post infection by ELISA; assay type: functional, organism-based; how it was run: as §3

CC[C@H](C)[C@H](NC(=O)c1ccccc1SSc1ccccc1C(=O)N[C@H](C(=O)O)[C@@H](C)CC)C(=O)O
EC50 [1]: 9 µM
CC50 [2]: > 120 µM
selectivity ratio [3]: > 13.3

O=C(O)CNC(=O)c1ccccc1[Se][Se]c1ccccc1C(=O)NCC(=O)O
EC50 [4]: 3.15 µM
EC50 [5]: 3.5 µM
CC50 at 120 h [6]: 117 µM
selectivity ratio [7]: 37
selectivity ratio [8]: 34
inhibition [9]: Active
inhibition [10]: Active
inhibition (HuT78): Dose-dependent effect
EC50 [11]: 14.1 µM
CC50 at 120 h [12]: 108 µM
selectivity ratio [13]: 7.8
Activity [14]: Active
EC50 [15]: 3.51 µM
EC50 [16]: 3.3 µM
EC50 [17]: 3.44 µM
EC50 [18]: 6.43 µM
EC50 [19]: 4.51 µM
EC50 [20]: 2.21 µM
selectivity ratio [21]: 33
selectivity ratio [22]: 34
selectivity ratio [23]: 36
selectivity ratio [24]: 18
selectivity ratio [25]: 26
Ratio CC50/EC50 [26]: 52
Activity [27]: Active

O=C(O)CC[C@H](NC(=O)c1ccccc1[Se][Se]c1ccccc1C(=O)N[C@@H](CCC(=O)O)C(=O)O)C(=O)O
EC50 [4]: 3.31 µM
EC50 [5]: 3.18 µM
CC50 at 120 h [6]: 107 µM
selectivity ratio [7]: 32
selectivity ratio [8]: 34
inhibition [9]: Active
inhibition [28]: Active
inhibition (HuT78): Dose-dependent effect
EC50 [11]: 15.5 µM
CC50 at 120 h [12]: 100 µM
selectivity ratio [13]: 6.5
Activity [14]: Active
EC50 [15]: 3.61 µM
EC50 [16]: 5.42 µM
EC50 [17]: 6.59 µM
EC50 [18]: 14.5 µM
EC50 [19]: 2.8 µM
EC50 [20]: 1.7 µM
selectivity ratio [21]: 29
selectivity ratio [22]: 16
selectivity ratio [23]: 20
selectivity ratio [24]: 8
selectivity ratio [25]: 38
Ratio CC50/EC50 [26]: 63
Activity [27]: Active

CC[C@H](C)[C@H](NC(=O)c1ccccc1[Se][Se]c1ccccc1C(=O)N[C@H](C(=O)O)[C@@H](C)CC)C(=O)O
EC50 [4]: 13.8 µM
EC50 [5]: 13.1 µM
CC50 at 120 h [6]: 164 µM
selectivity ratio [7]: 12
selectivity ratio [8]: 13
inhibition [9]: Active
inhibition [29]: Active
inhibition (HuT78): Dose-dependent effect
EC50 [11]: 73.2 µM
CC50 at 120 h [12]: > 162 µM
selectivity ratio [13]: > 2.2
EC50 [15]: 28 µM
EC50 [16]: 25.8 µM
EC50 [17]: 25.9 µM
EC50 [18]: 27.7 µM
EC50 [19]: 14.7 µM
EC50 [20]: 17.4 µM
selectivity ratio [21]: 6
selectivity ratio [22]: 6
selectivity ratio [23]: 6
selectivity ratio [24]: 6
selectivity ratio [25]: 11
Ratio CC50/EC50 [26]: 9
